The subject of one experiment is A549. As to the kind of experiment: Cytotoxicity against human A549 cells after 2 days. It is filed as functional, cell-based. To be noted: A549, 48 h. Put shortly: (§1)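 Growth inhibition under continuous exposure for 2 days. Stock solutions were made in DMSO and kept at -70 °C, then diluted into culture medium to a final DMSO of ≤1% (v/v). EC50 was taken as the concentration giving 50% growth inhibition.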

The test system of another experiment is MCF7. Kind of experiment: Cytotoxicity against human MCF7 cells after 2 days. It is filed as functional, cell-based. Conditions: MCF7, 48 h. Put shortly:
as §1

A word on the EC50: it is the concentration giving half of the maximal effect. Read a high EC50 as lower potency in that assay.

≈ marks a conversion by molar mass, not a printed value.

`C[C@H]1CC[C@@]2(OC1)O[C@H]1C[C@H]3[C@@H]4CC[C@@H]5C[C@@H](O[C@@H]6O[C@H](CO)[C@@H](O[C@@H]7OC[C@@H](O)[C@H](O)[C@H]7O)[C@H](O)[C@H]6O)CC[C@]5(C)[C@H]4CC[C@]3(C)[C@H]1[C@@H]2C` [ASPAFILIOSIDE A]: the figures for the EC50 in the experiment on A549 and in the experiment on MCF7 were 9.4 µg/mL (≈ 13.2 µM) and more than 20 µg/mL, respectively.

On to `C[C@@H]1CC[C@@]2(OC1)O[C@H]1C[C@H]3[C@@H]4CC[C@H]5C[C@@H](O[C@@H]6O[C@H](CO[C@@H]7OC[C@H](O)[C@H](O)[C@H]7O)[C@@H](O)[C@H](O)[C@H]6O)CC[C@]5(C)[C@H]4CC(=O)[C@]3(C)[C@H]1[C@@H]2C` [FILIASPAROSIDE B], for which the EC50 was determined as 16.4 µg/mL (≈ 22.6 µM) with A549 and 16.8 µg/mL (≈ 23.2 µM) in the experiment with MCF7.

As to `COc1cc([C@@H]2c3cc4c(cc3[C@@H](O[C@@H]3O[C@@H]5CO[C@@H](C)O[C@H]5[C@H](O)[C@H]3O)[C@H]3COC(=O)[C@H]23)OCO4)cc(OC)c1O` [ETOPOSIDE], the EC50 turned out to be 0.8 µg/mL (≈ 1.36 µM) in the experiment with A549 and 2.8 µg/mL (≈ 4.76 µM) in the experiment on MCF7.

As for `C[C@H]1CC[C@@]2(OC1)O[C@H]1C[C@H]3[C@@H]4CC[C@@H]5C[C@@H](O[C@@H]6O[C@H](CO)[C@@H](O[C@@H]7O[C@@H](C)[C@H](O)[C@@H](O)[C@H]7O)[C@H](O)[C@H]6O[C@H]6OC[C@H](O)[C@@H](O)[C@@H]6O)CC[C@]5(C)[C@H]4CC[C@]3(C)[C@H]1[C@@H]2C`, the figures for the EC50 with A549 and with MCF7 were 2.3 µg/mL (≈ 2.68 µM) and 3 µg/mL (≈ 3.5 µM), respectively.

On to `C[C@H]1CC[C@@]2(OC1)O[C@H]1C[C@H]3[C@@H]4CC[C@@H]5C[C@@H](O[C@@H]6O[C@H](CO[C@@H]7OC[C@H](O)[C@H](O)[C@H]7O)[C@@H](O)[C@H](O)[C@H]6O)CC[C@]5(C)[C@H]4CC[C@]3(C)[C@H]1[C@@H]2C` [FILIASPAROSIDE D], for which the EC50 in the experiment with A549 stood at 2.4 µg/mL (≈ 3.38 µM); in the experiment with MCF7, 10.3 µg/mL (≈ 14.5 µM).

With `C[C@@H]1CC[C@@]2(OC1)O[C@H]1C[C@H]3[C@@H]4CC[C@H]5C[C@@H](O[C@@H]6O[C@H](CO[C@@H]7OC[C@H](O)[C@H](O)[C@H]7O)[C@@H](O[C@@H]7OC[C@@H](O)[C@H](O)[C@H]7O)[C@H](O)[C@H]6O)CC[C@]5(C)[C@H]4CC(=O)[C@]3(C)[C@H]1[C@@H]2C` [FILIASPAROSIDE A], the EC50 stood at 13.3 µg/mL (≈ 15.5 µM) with A549 and 11.2 µg/mL (≈ 13.1 µM) in the experiment with MCF7.

These data come from ChEMBL document CHEMBL1141248, “Filiasparosides A-D, cytotoxic steroidal saponins from the roots of Asparagus filicinus” (J Nat Prod, 2007).
